A short description of test [1]: S. cerevisiae growth inhibition in permissive medium (OD615), pilot counter-assay for S. cerevisiae lifespan shortening project, permissive growth control (AID 705;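 active = growth inhibition above 25% in both replicates, a cutoff set 3 SD above the mean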). The conditions noted are these: OD615, 24 h, at 10 µM, active compounds read high. The method, boiled down:
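Material: engineered DeaD yeast; Compound: one dose 10 µM, DMSO 0.25% final; Detection: absorbance (optical density) at 615 nm; Buffer or medium: permissive raffinose/galactose medium; Timing: 24 h exposure, 30 °C.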

A short description of test [2]: S. cerevisiae growth inhibition in restrictive medium, OD615, pilot screen, restrictive growth control, yeast lifespan reduction project (AID 706;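 active = growth inhibition above a set limit, 3 SD over mean compound inhibition, in both replicates, cut at about 43% in these data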;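 note: modified DeaD lifespan yeast strain shifted to restrictive glucose medium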). The following applies: OD615, 48 h, at 10 µM, active compounds read high. The method, boiled down: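 Buffer or medium: restrictive glucose medium (CSMM-D); test system: modified S. cerevisiae; doses: single dose of 10 µM compound final, 0.25% DMSO; schedule: 48 h compound exposure at 30 °C; detection: absorbance (optical density) measured at 615 nm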

Test [3] is described as follows: doxorubicin toxicity protection in MRP-1 cells – H69AR cells, CellTiter-Glo, duplicate, MRP-1 activator project, pilot screen (AID 807;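 active = viability increase at or above a cutoff of the median across tested compounds plus 3 SD, cut at about 8.5% in these data, passing the limit was not always enough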;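 note: compound pretreatment 18-22 h then 72 h combined with doxorubicin; 0% = doxorubicin alone and 100% = vehicle without doxorubicin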). The conditions noted are these: H69AR viability with doxorubicin, CellTiter-Glo luminescence; at 10 µM; active compounds read high.
Test [4] is described as follows: viability of HCT116 without oncogenic beta-catenin – human colon tumor cells, pilot screen (AID 823;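 active = cell viability at or below a set limit in both duplicate runs, the limit being the all-compound median minus 4 SD, cut at about 23% in these data, passing the limit was not always enough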;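 note: 0% = wells killed by 20 µM Hyamine and 100% = untreated DMSO cell wells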). The following applies: HCT116 beta-catenin knockout viability, CellTiter-Glo, 60 h; at 10 µM; active compounds read low.
The nature of test [5]: viability of PTEN-null HCT116 cells – cell-based, HCT116 clonal line, CellTiter-Glo, pilot screen (AID 824;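 active = viability at or below 27.92% in each of two runs, the all-compound median minus 4 SD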;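 note: 0% = 20 µM Hyamine control and 100% = vehicle cell control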). The conditions noted are these: HCT116 PTEN-deleted viability, 60 h, at 10 µM, active compounds read low.
A short description of test [6]: RAM pathway blockade in budding yeast – dse1pr::URA3 reporter, 5-FOA selection, pilot screen (AID 869;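 active = inhibition over a set limit, the all-compound mean plus 3 SD, in both replicate runs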;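 note: 0% = DMSO wells with no growth and 100% = 10 µM 1-NA-PP1 with full growth; RAM network block rescues cells from 5-FOA so hits raise OD615 growth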). The conditions noted are these: S. cerevisiae dse1pr::URA3 5-FOA growth, OD615, 2 d; at 10 µM; active compounds read high; strain carries analog-sensitive mutant Cbk1 kinase.
Test [7] is described as follows: RAM signaling pathway blockade in yeast – S. cerevisiae, Pdr1DBD-CYC8 efflux-inhibited sensitized strain, primary screen (AID 1298).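 Note: 0% = DMSO untreated cells without growth and 100% = 10 µM 1-NA-PP1 full growth; higher means more yeast growth rescued from 5-FOA killing.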 The conditions noted are these: S. cerevisiae cbk1-as DSE1-URA3 strain, 5-FOA growth OD615, 2 d; at 50 µM; active compounds read high.

Each structure is given as a SMILES string. Unmarked numbers belong to inactive results. Records with an inconclusive call do not appear. Active and inactive are the calls of the source.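 Rule for the calls, unless noted: active = RAM network inhibition above 8.4% in each of two replicates, 3 SD over the compound average; inconclusive = above 8.4% inhibition in only one replicate; inactive = 8.4% inhibition or less in each replicate.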

Regarding `CCOC(=O)C1=C(C)NC(=O)CC1c1cc2c(cc1Br)OCO2` (stereo not drawn), the growth inhibition in test [1] was 1.83%; in test [2] it was -5.8%. In test [3], the viability increase is -4.4%. Further, the viability in test [4] is 96.6%; in test [5] it was 90.6%. Besides, the inhibition in test [6] was 1.44%. The RAM network inhibition in test [7] is 6.81%.

For `CCOc1ccccc1NC(=O)C1CCN(S(=O)(=O)c2ccc(OC)c(OC)c2)CC1`, the results for the growth inhibition in test [1] and in test [2] were -4.97% and -2.79%, respectively. The viability increase in test [3] is -2.46%. Further, the values for the viability in test [4] and in test [5] were 95% and 98.1%, respectively. In test [6], the inhibition was 0.085%. For the same compound, the RAM network inhibition in test [7] was 0.83%.

As to `COc1ccccc1CNC(=O)C1CCN(S(=O)(=O)c2cccc3cccnc23)CC1`, the growth inhibition in test [1] is 5.11%; in test [2], 0.02%. For the same compound, in test [3], the viability increase is -1.41%. Further, the viability in test [4] was 108%; in test [5], 97.2%. Further, in test [6], the inhibition is -0.9%. In test [7], the RAM network inhibition was -0.93%.

As for `O=C1C2C3C=CC(CO)(O3)C2C(=O)N1c1ccccc1-c1ccccc1` (stereo not drawn), the growth inhibition in test [1] is 97.3% (active); in test [2], 100% (active). The viability increase in test [3] was -4.39%. The viability in test [4] was 93.7%; in test [5], 92%. In addition, the inhibition in test [6] was 0.13%. The RAM network inhibition in test [7] was -1.89%.

`Cc1ccc(N2CCN(S(=O)(=O)c3ccc(F)cc3)CC2)c(C)c1`: the figures for the growth inhibition in test [1] and in test [2] were -0.375% and -15.2%, respectively. Besides, the viability increase in test [3] is -1.12%. For the same compound, the viability in test [4] is 66.6%; in test [5], 60.9%. Moreover, in test [6], the inhibition is -0.44%. Besides, the RAM network inhibition in test [7] was 7.03%.

For `COC(=O)C1C(O)=C(C=NCC(C)N=CC2=C(O)C(C(=O)OC)C(C)(C)CC2=O)C(=O)CC1(C)C` (stereo not drawn), the growth inhibition in test [1] was -4.88%; in test [2], -3.87%. The viability increase in test [3] was -0.55%. The viability was 92.4% in test [4] and 93.7% in test [5]. The inhibition in test [6] was 2.5%. Moreover, in test [7], the RAM network inhibition is 0.9%.

On to `COc1ccc(C2NC(=O)c3n[nH]c(C)c32)c(OC)c1` (stereo not drawn), for which the growth inhibition was -1.65% in test [1] and 7.6% in test [2]. Further, in test [3], the viability increase is -0.95%. Moreover, the figures for the viability in test [4] and in test [5] were 102% and 103%, respectively. In test [6], the inhibition is 2.85%. The RAM network inhibition in test [7] was 3.42%.

On to `COc1cc(NC(=O)C2CCC(CNc3c(N4CCCCC4)c(=O)c3=O)CC2)cc(OC)c1` (stereo not drawn), for which the growth inhibition is 0.52% in test [1] and -2.35% in test [2]. Also, the viability increase in test [3] is -0.71%. The viability in test [4] was 95.2%; in test [5], 95.9%. Further, the inhibition in test [6] was 1.79%. For the same compound, in test [7], the RAM network inhibition was 5.55%.

With `COc1ccc(-c2oc(/N=C/N3CCOCC3)c(C#N)c2-c2ccc(OC)cc2)cc1`, the results for the growth inhibition in test [1] and in test [2] were -10.1% and -18.7%, respectively. Moreover, in test [3], the viability increase was -0.81%. Besides, the viability in test [4] is 88.6%; in test [5] it was 83.4%. Also, in test [6], the inhibition was 2.25%. In test [7], the RAM network inhibition was 2.33%.

On to `CCN1CCN(c2ncnc3c2sc(=S)n3-c2ccccc2)CC1`, for which the growth inhibition in test [1] is 8.5%; in test [2], 11.5%. Also, in test [3], the viability increase is -3.4%. In addition, the viability in test [4] is 85.4%; in test [5], 84.9%. In test [6], the inhibition was 1.73%. For the same compound, in test [7], the RAM network inhibition was -0.06%.

Regarding `CCN1CCc2c(sc(NC(=O)c3ccc(S(=O)(=O)N4CCOCC4)cc3)c2C(N)=O)C1`, the results for the growth inhibition in test [1] and in test [2] were -2.02% and -1.51%, respectively. In addition, the viability increase in test [3] was -2.7%. Further, the viability in test [4] was 86.8%; in test [5], 87.2%. The inhibition in test [6] was 1.45%. Also, in test [7], the RAM network inhibition was 0.16%.

For the compound `COC(=O)c1c(C(=O)OC)c2n(c1C)Cc1ccccc1C2`, the growth inhibition in test [1] was -4.47%; in test [2], -1.14%. Further, the viability increase in test [3] was -1.39%. Moreover, the viability in test [4] is 86.6%; in test [5] it was 90.2%. Also, the inhibition in test [6] is 1.85%. The RAM network inhibition in test [7] was 1.43%.

On to `CCOc1ccc(C2C(C(=O)NC)=C(C)Nc3nc4ccccc4n32)cc1OC` (stereo not drawn), for which the growth inhibition in test [1] is -4.37%; in test [2] it was -0.94%. Also, the viability increase in test [3] was 0.24%. The viability in test [4] was 98.8%; in test [5], 103%. The inhibition in test [6] is 1.18%. In test [7], the RAM network inhibition was 2.01%.

Take `Cc1cc(Nc2ccc(C(C)C)cc2)n2ncnc2n1`: the results for the growth inhibition in test [1] and in test [2] were -6.6% and 7.39%, respectively. For the same compound, the viability increase in test [3] is -0.35%. Further, the viability in test [4] was 95.2%; in test [5] it was 85.2%. The inhibition in test [6] was 0.465%. Moreover, the RAM network inhibition in test [7] is 5.75%.

Turning to `CCCCOC(=O)CSc1nnc(N)s1`, the growth inhibition is -4.92% in test [1] and -1.45% in test [2]. Also, the viability increase in test [3] was -0.86%. Moreover, the viability in test [4] was 105%; in test [5] it was 96.5%. In test [6], the inhibition is 0.205%. Also, the RAM network inhibition in test [7] was 6.89%.

For the compound `CC(Oc1ccc(Cl)cc1Cl)C(=O)NCCCN1CCOCC1` (stereo not drawn), the growth inhibition in test [1] was -8.88%; in test [2], -10.2%. In addition, the viability increase in test [3] is 0.14%. The viability is 96% in test [4] and 95% in test [5]. Also, the inhibition in test [6] was -0.36%. For the same compound, the RAM network inhibition in test [7] was 0.47%.

With `CC(C)(C)c1ccc(-c2cc(N)n[nH]2)cc1`, the figures for the growth inhibition in test [1] and in test [2] were 2.28% and 13.2%, respectively. Further, the viability increase in test [3] was -2.81%. Moreover, the figures for the viability in test [4] and in test [5] were 95.5% and 90.1%, respectively. Also, the inhibition in test [6] is 2.32%. Further, the RAM network inhibition in test [7] is 2.2%.

Take `COc1ccc(N2CCN(C(=O)C(Cc3ccccc3)n3cccc3)CC2)cc1` (stereo not drawn): the growth inhibition in test [1] is -14.4%; in test [2], -6.94%. The viability increase in test [3] was -2.94%. The viability in test [4] was 84.9%; in test [5] it was 82.6%. The inhibition in test [6] was 1.7%. In addition, the RAM network inhibition in test [7] is 6.88%.

For the compound `COc1ccc(C(=O)Nc2ccccc2C(=O)NCCCn2ccnc2)cc1`, the results for the growth inhibition in test [1] and in test [2] were -1.82% and -2.64%, respectively. The viability increase in test [3] was -0.82%. Further, the viability in test [4] is 95.1%; in test [5], 92.9%. Besides, in test [6], the inhibition was 0.715%. The RAM network inhibition in test [7] was 2.86%.

Take `Cn1c(=O)c2c(nc(CN3CCN(Cc4ccccc4)CC3)n2Cc2ccccc2)n(C)c1=O`: the growth inhibition in test [1] was -6.72%; in test [2], -11.8%. The viability increase in test [3] is -0.85%. The results for the viability in test [4] and in test [5] were 85.6% and 88%, respectively. The inhibition in test [6] was 2.02%. Moreover, the RAM network inhibition in test [7] was -0.01%.

For the compound `COc1ccc(-c2nnc(SCC(=O)NC(C)C)n2CC2CCCO2)cc1OC` (stereo not drawn), the growth inhibition in test [1] was 1.07%; in test [2], -3.87%. Also, the viability increase in test [3] is 0.35%. In addition, the viability is 103% in test [4] and 98.3% in test [5]. Besides, the inhibition in test [6] is 1.69%. Further, the RAM network inhibition in test [7] was -0.58%.

In the case of `COC(=O)c1ccccc1NC(=O)CSc1nc(N)cc(N)n1`, the growth inhibition was -11.6% in test [1] and 5.95% in test [2]. Besides, the viability increase in test [3] is -2.46%. Further, the viability was 94.1% in test [4] and 98.3% in test [5]. The inhibition in test [6] is 0.39%. Besides, in test [7], the RAM network inhibition is -0.05%.

Turning to `COc1ccc(/C(N)=C/C(=O)C(C)(C)C)cc1`, the values for the growth inhibition in test [1] and in test [2] were -14.2% and -11.6%, respectively. The viability increase in test [3] is 0.55%. Further, the figures for the viability in test [4] and in test [5] were 96.1% and 98.2%, respectively. In addition, the inhibition in test [6] was 2.5%. In test [7], the RAM network inhibition is 4.84%.

On to `CC1Cn2c(COc3ccccc3)nnc2S1` (stereo not drawn), for which the growth inhibition in test [1] was -8.31%; in test [2] it was 6.73%. Besides, the viability increase in test [3] is -0.25%. Besides, the viability in test [4] was 102%; in test [5], 94.1%. The inhibition in test [6] was 0.645%. In test [7], the RAM network inhibition was 4%.

(Values after PubChem BioAssay.)
